Source: ChEMBL document CHEMBL3351543, “Novel Type of Prodrug Activation through a Long-Range O,N-Acyl Transfer: A Case of Water-Soluble CREB Inhibitor” (ACS Med Chem Lett, 2014)
pIC50: −log10 of the molar value.

Columns and labels:
[1] = Aqueous solubility in water; type: physicochemical
MDA-MB-231 = assay: Growth inhibition of human MDA-MB-231 cells after 72 hrs by MTT assay; type: functional; conditions: MDA-MB-231, 72 h
Summary of the method: (§1)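 Cancer cells exposed to compounds for 72 h; growth measured by MTT assay. GI50 is the concentration giving 50% growth inhibition, highest concentration tested 100 μM. Mean ± SD of at least two independent experiments.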

HEK-293T = assay: Inhibition of CREB in HEK293T cells assessed as reduction in forskolin-induced NR4A2 mRNA expression at 2.5 uM pre-incubated for 1 hrs before forskolin stimulation for 45 mins by RT-PCR method; type: cell-based; conditions: Homo sapiens
Summary of the method: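 HEK 293T cells pretreated with compounds for 1 h, then forskolin added for a further 45 min. Endogenous NR4A2 mRNA quantified by qRT-PCR as relative level; significance by Student's t test.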

A549 = assay: Growth inhibition of human A549 cells after 72 hrs by MTT assay; type: functional, cell-based; conditions: A549, 72 h; summary of the method: as §1
[2] = Half life in PBS buffer at pH 6.01 by RP-HPLC method; type: ADME
Summary of the method: (§2)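 Compound incubated in PBS at room temperature at pH 7.40, 6.98, 6.48 or 6.01. Aliquots taken at set times were analysed by RP-HPLC, and percent parent remaining was quantified per chromatogram. Data fitted to first-order kinetics to derive t1/2; mean ± SD of two independent experiments.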

MDA-MB-468 = assay: Growth inhibition of human MDA-MB-468 cells after 72 hrs by MTT assay; type: functional; conditions: MDA-MB-468, 72 h; summary of the method: as §1
[3] = Inhibition of CREB (unknown origin) expressed in HEK293T cells assessed as reduction in CREB-mediated gene tanscription after 5 hrs by luciferase reporter gene assay; type: cell-based; conditions: Homo sapiens, HEK-293T
Summary of the method: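 CREB-Renilla luciferase reporter assay in living HEK 293T cells measuring CREB-mediated gene transcription. Highest concentration tested 50 μM. IC50 given as mean ± SD of at least two independent experiments.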

[4] = Half life in PBS buffer at pH 7.4 by RP-HPLC method; type: ADME; summary of the method: as §2
[5] = Half life in PBS buffer at pH 6.98 by RP-HPLC method; type: ADME; summary of the method: as §2
[6] = Inhibition of CREB (unknown origin) assessed as reduction in KIX-KID interaction after 20 to 24 hrs by renilla luciferase complementation assay; parameters: species or system Homo sapiens
Summary of the method: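 In vitro Renilla luciferase complementation assay of KIX–KID interaction, run at 4 °C. Highest concentration tested 50 μM. IC50 given as mean ± SD of at least two independent experiments.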

[7] = Half life in Dulbecco's Modified eagle medium at pH 7.7 containing 10% fetal bovine serum; type: ADME; conditions: cattle, Dulbecco's Modified Eagle medium with 10% fetal bovine serum
Summary of the method: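 Compound incubated at 37 °C in DMEM with 10% FBS. At set times an aliquot was mixed with 9 volumes of acetonitrile to precipitate protein, and the supernatant was analysed by RP-HPLC with UV detection at 254 nm against an internal standard.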

[8] = Half life in PBS buffer at pH 7.4 at 4 degC by RP-HPLC method; type: ADME
[9] = Half life in PBS buffer at pH 6.48 by RP-HPLC method; type: ADME; summary of the method: as §2
MCF7 = assay: Growth inhibition of human MCF7 cells after 72 hrs by MTT assay; type: functional; conditions: MCF7, 72 h; summary of the method: as §1
[10] = Drug level in PBS buffer treated with 2-(3-(3-Aminopropoxy)-2-naphthamido)-5-chlorophenyl 3-(3-Aminopropoxy)-2-naphthoate dihydrochloride at room temperature assessed as compound formation; type: physicochemical; summary of the method: as §2
[11] = Retention time of the compound by HPLC method; type: physicochemical

Row | SMILES | solubility [1] [µg/mL] | GI50 (MDA-MB-231) [nM] | pIC50 (A549) | half-life [2] [h] | GI50 (MDA-MB-468) [nM] | pIC50 [3] | half-life [4] [h] | half-life [5] [h] | pIC50 [6] | half-life [7] [h] | half-life [8] [h] | half-life [9] [h] | GI50 (MCF7) [nM] | Drug metabolism [10] | Retention_time [11] [min] | fold change (FC) (HEK-293T)
1 | Cl.NCCCOc1cc2ccccc2cc1C(=O)Nc1ccc(Cl)cc1OC(=O)c1cc2ccccc2cc1OCCCN | > 100000 | 1300 | 6.23 | 7.46 | 330 | 5.64 | 0.455 | 0.628 | 5.36 | < 0.0833 | 24 | 1.91 |  |  |  | 10
2 | COc1cc2ccccc2cc1C(=O)Nc1ccc(Cl)cc1O |  | > 100000 | < 4.00 |  | > 100000 | < 4.30 |  |  | < 4.30 |  |  |  | > 100000 |  |  | 
3 | NCCCOc1cc2ccccc2cc1C(=O)Nc1ccc(Cl)cc1O |  | 2190 | 5.56 |  | 1200 | 4.58 |  |  | < 4.30 |  |  |  | 1850 |  |  | 

Continued by falling GI50 (MDA-MB-231), values first:

Row | solubility [1] [µg/mL] | GI50 (MDA-MB-231) [nM] | pIC50 (A549) | half-life [2] [h] | GI50 (MDA-MB-468) [nM] | pIC50 [3] | half-life [4] [h] | half-life [5] [h] | pIC50 [6] | half-life [7] [h] | half-life [8] [h] | half-life [9] [h] | GI50 (MCF7) [nM] | Drug metabolism [10] | Retention_time [11] [min] | SMILES | fold change (FC) (HEK-293T)
4 | < 100 | 23500 | 5.06 |  | 8110 | 5.71 |  |  | 6.77 | 20 |  |  |  |  |  | COc1cc2ccccc2cc1C(=O)Nc1ccc(Cl)cc1OC(=O)c1cc2ccccc2cc1OC | 
5 |  | 2350 | 5.54 |  | 1460 | 5.64 |  |  | 5.54 |  |  |  | 2810 |  |  | O=C(Nc1ccc(Cl)cc1)c1cc2ccccc2cc1O | 
6 | 120 | 370 | 6.54 |  | 220 | 5.65 |  |  | 4.71 |  |  |  | 140 | metabolite_detected | 12.2 | Cl.NCCCOc1cc2ccccc2cc1C(=O)NCCCOc1cc2ccccc2cc1C(=O)Nc1ccc(Cl)cc1O | 10
